MrgX1 ag: human MrgX1 receptor agonism, primary screen; Q96LB2; B-score at 10 µM; 0.44% of 310,000 active; MrgX1-HEK293 cells, Fluo-4 calcium fluorescence, agonist mode; active compounds read high;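 active = calcium response B-score plate-corrected fluorescence ratio at least 3 library SD, with starting fluorescence B-score inside 5 SD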
Target sequence (Q96LB2 whole entry, looked up): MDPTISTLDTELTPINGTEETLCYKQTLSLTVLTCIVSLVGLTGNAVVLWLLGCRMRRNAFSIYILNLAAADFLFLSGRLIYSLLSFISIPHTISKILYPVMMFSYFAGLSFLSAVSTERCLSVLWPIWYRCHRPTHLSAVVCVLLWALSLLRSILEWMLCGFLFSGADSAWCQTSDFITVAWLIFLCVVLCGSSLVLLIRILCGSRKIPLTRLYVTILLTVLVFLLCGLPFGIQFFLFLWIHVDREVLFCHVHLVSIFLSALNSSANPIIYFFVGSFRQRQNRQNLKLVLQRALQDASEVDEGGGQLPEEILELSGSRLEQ
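Test system: HEK293 cells stably expressing human MrgX1 receptor; amount: 15,000 cells per well; doses: compound delivered in addition one of three; times: overnight plating before 1 h dye loading; detection: Fluo-4 NW calcium-flux fluorescence, kinetic read; read-out basis: B-scored fluorescence response ratio; controls: positive and negative controls per plate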
RGS4 block: inhibitors of human RGS4; P49798; HEK293 M3R/RGS4 inducible, Fluo-4 calcium flux; active compounds read high; triggered by carbachol at its EC20; B-score at 10 µM; 0.45% of 310,000 active;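 active = B-score, a plate-corrected calcium signal, over three deviations above library mean, with baseline fluorescence within five deviations of library mean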;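 note: RGS4 expression induced by doxycycline in cells with stable M3 receptor; B-score is computed from the integrated fluorescence ratio over baseline after carbachol; higher B-score means a larger calcium signal and so more RGS4 inhibition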
Target sequence (P49798 whole entry, looked up): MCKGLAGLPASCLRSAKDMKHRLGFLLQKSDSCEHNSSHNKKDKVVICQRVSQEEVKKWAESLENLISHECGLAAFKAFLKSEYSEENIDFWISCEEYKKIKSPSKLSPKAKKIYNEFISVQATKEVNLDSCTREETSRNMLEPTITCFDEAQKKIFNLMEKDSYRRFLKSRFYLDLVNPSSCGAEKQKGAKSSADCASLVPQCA
RGS4 act: RGS4 potentiation or activation | AID 463111 | HEK293 M3R/inducible RGS4, carbachol calcium flux Fluo4; active compounds read low | B-score at 10 µM | 0.92% of 310,000 active;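 active = B-score of the integrated calcium signal more than 4 SD below the library mean, with starting fluorescence not abnormally high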;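 note: negative B-score means reduced calcium response which marks RGS4 activation or potentiation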
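test system = M3R-expressing HEK293 line, RGS4 induced by doxycycline | probe or stimulus = carbachol at ECmax as muscarinic agonist stimulus | timing = dye loading 30 min 37 °C, buffer rest 30 min RT | signal = calcium dye Fluo4 fluorescence | evaluation = B score from integrated fluorescence ratio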
MrgX1 antagonist: human MrgX1 receptor antagonism, primary screen; MRGX1-HEK293 calcium flux, Fluo-4, BAM8-22 antagonism; active compounds read low; 1.3% of 310,000 active; B-score at 10 µM;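 active = calcium-response B-score plate-corrected more than 3 library SD below zero, starting fluorescence within 5 deviations, no agonist response on first addition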;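 note: peak minus trough fluorescence over baseline after final BAM8-22 challenge near maximal dose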
MrgX1 allo act: allosterically activates human MrgX1 receptor signaling | MrgX1-HEK293, Fluo-4 calcium flux, FDSS; active compounds read high | B-score at 10 µM | AID 588675 | 0.63% of 310,000 active | Q96LB2;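 active = plate-corrected calcium response at least 3 library SD above typical, normal starting fluorescence, not activating the receptor alone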;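 note: compound read alongside a low EC10 to EC30 dose of BAM8-22 agonist; peak minus trough fluorescence over baseline measured at the second addition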
MrgX1 antag conf: confirmation of human MrgX1 receptor antagonists; MrgX1-HEK293, BAM8-22 calcium flux, Fluo-4; active compounds read low; remaining BAM8-22 calcium response % of control (active compounds read low), % at 10 µM; 19% of 2,300 active; shares compounds with MrgX1 antagonist;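 active = remaining agonist calcium response no higher than 100% minus 3 SD of agonist-only control wells, with starting fluorescence near control levels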;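 note: agonist BAM8-22 given at a near maximal EC90 to ECmax level; peak minus minimum fluorescence divided by baseline after agonist addition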
HEK293 Ca flux: counter-screen for MrgX1 antagonists: effect in parental HEK293 cells; shares compounds with MrgX1 antagonist; Fluo-4 calcium fluorescence, FDSS; fluorescence ratio F(max-min)/F0 at 10 µM; 2% of 4,000 active;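 active = duplicate-averaged calcium fluorescence ratio at least three times the standard deviation of buffer wells, a nonspecific response in parental cells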
HEK293 Ca counter: activity in parental HEK293 cells without MrgX1 | shares compounds with MrgX1 antagonist | parental HEK293 calcium flux, Fluo-4 fluorescence ratio; active compounds read high | fluorescence ratio F(max-min)/F0 at 10 µM | 0.4% of 4,000 active | AID 624114;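 active = calcium fluorescence ratio, averaged over duplicates, at least 3 SD of the buffer-well ratio, meaning a nonspecific response in receptor-free cells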;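 note: untransfected parental HEK293 lacking MrgX1 used as counterscreen for MrgX1 allosteric activators; fluorescence change taken during the second addition on a kinetic imager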
HEK293 Ca cntr2: activity in parental HEK293 cells lacking MrgX1 receptor; shares compounds with MrgX1 antagonist; Fluo-4 calcium fluorescence (FDSS); active compounds read high; fluorescence ratio F(max-min)/F0 at 10 µM; 8.7% of 4,000 active; AID 624115;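 active = calcium fluorescence ratio at least three times the spread of buffer wells, meaning a non-specific response in parental cells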
* = called active by the depositor. An excerpt weighted towards active compounds, which were near 3.5% of everything screened.

For CCOC(=O)c1sc(NC(=O)c2ccc(C)o2)nc1C the results were MrgX1 ag inactive, RGS4 block inactive, RGS4 act inactive, MrgX1 antagonist -8*, MrgX1 allo act inactive, MrgX1 antag conf inactive, HEK293 Ca flux inactive, HEK293 Ca counter inactive and HEK293 Ca cntr2 inactive.
Screening Cc1cc(C(=O)NC(C)c2ccc3c(c2)OCO3)cs1 (stereo not drawn) returned MrgX1 ag inactive, RGS4 block inactive, RGS4 act inactive, MrgX1 antagonist -4.6*, MrgX1 allo act inactive, MrgX1 antag conf inactive, HEK293 Ca flux inactive, HEK293 Ca counter inactive and HEK293 Ca cntr2 inactive.
`Cc1cc(C(=O)O)cc(S(=O)(=O)Nc2ccccc2C(=O)NC(C)c2ccccc2)c1C` (stereo not drawn) gave MrgX1 ag inactive, RGS4 block inactive, RGS4 act inactive, MrgX1 antagonist inactive and MrgX1 allo act inactive.
For CCN(CC)C(=O)CSc1nc(OC)cc(=O)[nH]1 the results were MrgX1 ag inactive, RGS4 block inactive, RGS4 act inactive, MrgX1 antagonist -9.5*, MrgX1 allo act inactive, MrgX1 antag conf inactive, HEK293 Ca flux inactive, HEK293 Ca counter inactive and HEK293 Ca cntr2 53*.
`COc1ccc(OCc2cc(C(=O)NCc3cccc(C)n3)no2)c(Cl)c1` gave MrgX1 ag inactive, RGS4 block inactive, RGS4 act inactive, MrgX1 antagonist inactive and MrgX1 allo act inactive.
Screening CCn1c(SC(C)C(=O)Nc2nccs2)nnc1-c1ccncc1 (stereo not drawn) returned MrgX1 ag inactive, RGS4 block inactive, RGS4 act inactive, MrgX1 antagonist inactive and MrgX1 allo act inactive.
N#Cc1cc(NC2CCCC2)c([N+](=O)[O-])cc1C#N was read as MrgX1 ag inactive, RGS4 block inactive, RGS4 act inactive, MrgX1 antagonist -12*, MrgX1 allo act inactive, MrgX1 antag conf inactive, HEK293 Ca flux inactive, HEK293 Ca counter inactive and HEK293 Ca cntr2 inactive.
`CCCCCCCNC(=O)C1(CC2CC(c3ccc(Cl)cc3)=NO2)CCN(C(=O)c2cc(OCC)c(OCC)c(OCC)c2)CC1` (stereo not drawn) gave MrgX1 ag inactive, RGS4 block inactive, RGS4 act inactive, MrgX1 antagonist inactive and MrgX1 allo act inactive.
O=c1[nH]c2cc(Br)cnc2nc1/C=C(\O)c1ccc(F)cc1 was read as MrgX1 ag inactive, RGS4 block inactive, RGS4 act inactive, MrgX1 antagonist -7*, MrgX1 allo act inactive, MrgX1 antag conf 75%*, HEK293 Ca flux inactive, HEK293 Ca counter inactive and HEK293 Ca cntr2 inactive.
For Cc1ccc2[nH]c3c(c2c1)CCC3=O the results were MrgX1 ag inactive, RGS4 block inactive, RGS4 act inactive, MrgX1 antagonist inactive and MrgX1 allo act inactive.
`Cc1ccc(Cl)cc1NC(=O)[C@@H]1CCC(=O)N1C1OC(=O)c2ccccc21` (stereo partly drawn) gave MrgX1 ag inactive, RGS4 block inactive, RGS4 act inactive, MrgX1 antagonist -9.9*, MrgX1 allo act inactive, MrgX1 antag conf 84%*, HEK293 Ca flux inactive, HEK293 Ca counter inactive and HEK293 Ca cntr2 inactive.
For CC1(C)CC(=O)N(CC(=O)O)c2ccccc2S1 the results were MrgX1 ag inactive, RGS4 block inactive, RGS4 act inactive, MrgX1 antagonist -4.5*, MrgX1 allo act inactive, MrgX1 antag conf inactive, HEK293 Ca flux inactive, HEK293 Ca counter inactive and HEK293 Ca cntr2 inactive.
Screening CCOC(=O)COc1ccc2c(c1)C(=O)CC1(CCCCC1)O2 returned MrgX1 ag inactive, RGS4 block inactive, RGS4 act inactive, MrgX1 antagonist -7.6*, MrgX1 allo act inactive, MrgX1 antag conf inactive, HEK293 Ca flux inactive, HEK293 Ca counter inactive and HEK293 Ca cntr2 inactive.
Screening Cc1cc(C)c(C)c(S(=O)(=O)NCCCN2CCCC2=O)c1C returned MrgX1 ag inactive, RGS4 block inactive, RGS4 act inactive, MrgX1 antagonist -5.4*, MrgX1 allo act inactive, MrgX1 antag conf inactive, HEK293 Ca flux inactive, HEK293 Ca counter inactive and HEK293 Ca cntr2 inactive.
`Cc1ccc(S(=O)(=O)N(C)C)cc1NC(=O)CSc1nncs1` gave MrgX1 ag inactive, RGS4 block inactive, RGS4 act inactive, MrgX1 antagonist inactive and MrgX1 allo act inactive.
`CN(CCCNC(=O)c1cc2c(=O)[nH]c3ccccc3c2n1C)Cc1ccccc1` gave MrgX1 ag inactive, RGS4 block inactive, RGS4 act inactive, MrgX1 antagonist -5.7*, MrgX1 allo act inactive, MrgX1 antag conf inactive, HEK293 Ca flux inactive, HEK293 Ca counter inactive and HEK293 Ca cntr2 inactive.
`COc1ccccc1NC(=O)N1CCCC1C(=O)NCc1ccccc1` (stereo not drawn) gave MrgX1 ag inactive, RGS4 block inactive, RGS4 act inactive, MrgX1 antagonist -5.7*, MrgX1 allo act inactive, MrgX1 antag conf inactive, HEK293 Ca flux inactive, HEK293 Ca counter inactive and HEK293 Ca cntr2 inactive.
For Cc1cc(C)c(C#N)c(Oc2ccccc2Br)n1 the results were MrgX1 ag inactive, RGS4 block inactive, RGS4 act inactive, MrgX1 antagonist inactive and MrgX1 allo act inactive.
`NC(=O)C1(N2CCCCC2)CCN(C(=S)Nc2cccc(Cl)c2)CC1` gave MrgX1 ag inactive, RGS4 block inactive, RGS4 act inactive, MrgX1 antagonist inactive and MrgX1 allo act inactive.
Screening O=C1CCCN1CCC(=O)N1CCCC(CO)(Cc2ccccc2)C1 (stereo not drawn) returned MrgX1 ag inactive, RGS4 block inactive, RGS4 act inactive, MrgX1 antagonist inactive and MrgX1 allo act inactive.
Screening CC(C)Oc1ccc(C(=O)N2CCCc3ccccc32)cc1 returned MrgX1 ag inactive, RGS4 block inactive, RGS4 act inactive, MrgX1 antagonist -6.3*, MrgX1 allo act inactive, MrgX1 antag conf inactive, HEK293 Ca flux inactive, HEK293 Ca counter inactive and HEK293 Ca cntr2 inactive.

Bioassay records from PubChem.
